From PubChem
PLCg1 inh – PLC-gamma1 enzyme inhibitors, primary screen, biochemical, fluorescence, purified enzyme; 1-phosphatidylinositol 4,5-bisphosphate phosphodiesterase gamma-1 (Homo sapiens), P19174; inhibition, % at 12.2 µM; 370,000 tested, 0.84% active; AID 720700, 2013; fluorogenic substrate; in the data active means inhibition above about 9.5%
NTR1 agonist – agonists of human NTR1, primary screen, imaging, U2OS cells, beta-arrestin-GFP, high content; activation, % at 20 µM; NTR1-U2OS beta-arrestin-GFP spot imaging, agonist mode; Neurotensin receptor type 1 (Homo sapiens), P30989; 330,000 tested, 0.17% active;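 active means activation at or above 40% of the spot to cytoplasm intensity ratio, with at least 20 cells analyzed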
Arrestin-AP2 inh – inhibitors of beta-arrestin/AP2 binding, primary screen, biochemical, GPCR trafficking, flow cytometry; inhibition, % at 10 µM; FITC-arrestin peptide / GST-AP2 beads; AP2 beta2 appendage carries R879A mutation; 340,000 tested, 0.31% active; AID 504490, 2011; beta-arrestin 1 C-terminal peptide binding to AP2 beta2-adaptin appendage (human);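 active means inhibition above a set limit, near 3 SD of compounds lacking own fluorescence, cut at about 54% in these data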
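System: GST-AP2 R879A glutathione beads | Also added: FITC-arrestin peptide, 50 nM | Times: 12 min plus 1 h, RT | Signal: Bead flow cytometry, FITC channel | Buffer or medium: PBS with 0.05% Tween 20 and 0.1% BSA | Read-out basis: Percent drop in bead-associated FITC signal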
PLC-beta3 inh – human PLC-beta3 inhibitors, primary screen, biochemical, fluorescence; 1-phosphatidylinositol 4,5-bisphosphate phosphodiesterase beta-3 (Homo sapiens), Q01970; Purified PLC-beta3, fluorogenic substrate; inhibition, % at 12.2 µM; 370,000 tested, 0.18% active; in the data active means inhibition above about 11%
Arr AP2 CP1 – inhibitors of arrestin peptide binding to AP2, confirmation, biochemical, cherry pick 1, flow cytometry beads; AID 504908, 2011; 1,300 tested, 2% active; inhibition, % at 10 µM; GST-AP2 beads, FITC arrestin peptide binding; GST-fused beta2-adaptin appendage, R879A mutant; shares compounds with Arrestin-AP2 inh;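 active means inhibition above a set limit, roughly 3 SD of non-fluorescent compound noise, cut at about 38% in these data; inactive means inhibition at or below that limit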;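 further: loss of bead fluorescence from 50 nM FITC arrestin peptide bound to appendage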
Target sequence (P63010 whole entry, looked up, the tested form may be a part, one chain of several): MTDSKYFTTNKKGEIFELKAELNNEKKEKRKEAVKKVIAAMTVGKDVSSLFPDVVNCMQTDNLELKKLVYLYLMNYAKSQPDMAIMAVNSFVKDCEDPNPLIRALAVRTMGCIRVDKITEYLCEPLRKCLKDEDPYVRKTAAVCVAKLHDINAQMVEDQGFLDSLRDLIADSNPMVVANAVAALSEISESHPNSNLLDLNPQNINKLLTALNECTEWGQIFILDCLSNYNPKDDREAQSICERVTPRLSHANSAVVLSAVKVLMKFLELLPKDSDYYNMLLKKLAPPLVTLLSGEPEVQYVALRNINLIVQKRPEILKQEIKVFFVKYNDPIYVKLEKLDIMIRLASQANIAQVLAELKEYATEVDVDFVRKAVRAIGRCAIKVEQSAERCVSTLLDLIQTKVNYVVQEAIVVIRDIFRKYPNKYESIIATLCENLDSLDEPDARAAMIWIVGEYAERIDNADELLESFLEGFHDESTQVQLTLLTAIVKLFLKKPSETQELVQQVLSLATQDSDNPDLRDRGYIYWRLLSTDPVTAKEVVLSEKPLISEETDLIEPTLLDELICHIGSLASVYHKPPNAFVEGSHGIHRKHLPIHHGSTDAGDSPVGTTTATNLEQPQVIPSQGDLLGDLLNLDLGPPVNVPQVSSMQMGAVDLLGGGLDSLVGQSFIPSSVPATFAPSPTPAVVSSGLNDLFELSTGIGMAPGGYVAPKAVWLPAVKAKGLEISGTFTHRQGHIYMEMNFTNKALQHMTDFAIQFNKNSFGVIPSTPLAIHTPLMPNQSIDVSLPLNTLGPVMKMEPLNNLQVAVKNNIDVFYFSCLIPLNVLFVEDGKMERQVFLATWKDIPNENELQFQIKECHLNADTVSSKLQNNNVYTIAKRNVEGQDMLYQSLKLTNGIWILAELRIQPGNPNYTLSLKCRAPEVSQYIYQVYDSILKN
GST-FITC bead – GST-fluorescein capture on glutathione beads, confirmation, artefact control for arrestin-AP2 inhibitor project, biochemical, cherry pick 1, flow cytometry; AID 588338, 2011; 1,300 tested, 2% active; GST-fluorescein binding to GSH beads, fluorescence, counter-screen; shares compounds with Arrestin-AP2 inh; inhibition, % at 10 µM;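 active means inhibition above 50%, about 3 SD of the inhibition seen with non-fluorescent compounds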;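 further: fluorescein maleimide labelled GST captured on 4 micron glutathione beads; higher means more loss of bead fluorescence from quenching or blocked binding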
Each line names hits and unclear results; the compound was inactive in the other large screens (follow-up assays come after a bar, where shown). Most compounds without a hit are left out; they make up all but 1.3% or so of the library.

COc1ccccc1CN1CC(C(=O)NCc2c(F)ccc(C)c2F)CCC1=O (stereo not drawn)	none | Arr AP2 CP1 inactive | GST-FITC bead inactive
O=C(CSc1nnc(-c2ccco2)n1-c1ccc(Cl)cc1)Nc1ccccc1-c1ccccc1	none (no result: NTR1 agonist, Arrestin-AP2 inh)
CC1CCCC(NC(=O)CN2CCN(S(=O)(=O)c3ccc(Br)s3)CC2)C1C (stereo not drawn)	Arrestin-AP2 inh 63.6 | Arr AP2 CP1 inactive | GST-FITC bead inactive
CC1CC(C)CN(CCCNC(=O)c2cc3c(=O)[nH]c4ccccc4c3n2C)C1 (stereo not drawn)	Arrestin-AP2 inh 60 | Arr AP2 CP1 inactive | GST-FITC bead inactive
CC(C)Cn1c(N)c(C(=O)COC(=O)c2ccc(O)cc2)c(=O)n(C)c1=O	none | Arr AP2 CP1 inactive | GST-FITC bead inactive
Cc1cc(N/N=C/c2ccncc2)nc2ccccc12	none (no result: NTR1 agonist)
Cc1ccccc1C(=O)N(C)[C@H]1C[C@H]2c3[nH]c4c(-c5ccccc5)cccc4c3CCN2C[C@H]1[C@H](C)O	none (no result: NTR1 agonist, Arrestin-AP2 inh)
COc1ccc(/C=N\N=C2/SC(CC(=O)O)C(=O)N2c2ccc(O)cc2)cc1 (stereo not drawn)	Arrestin-AP2 inh 56 | Arr AP2 CP1 inactive | GST-FITC bead inactive
O=c1[nH]c2ccc(S(=O)(=O)N3CCCC3)cc2o1	none (no result: NTR1 agonist, Arrestin-AP2 inh)
CCOC(=O)Cn1c(=O)oc2cc(S(=O)(=O)Nc3cc(OCC)ccc3OCC)ccc21	Arrestin-AP2 inh 56.9 | Arr AP2 CP1 inactive | GST-FITC bead inactive
CCOC(=O)c1c(NC(C)=O)sc2c(O)c(CN3CCN(CC)CC3)ccc12	Arrestin-AP2 inh 64 | Arr AP2 CP1 inactive | GST-FITC bead inactive
COC(=O)[C@H](C(C)C)N1Cc2nnn(Cc3ccccc3)c2-c2ccccc2S1(=O)=O	none (no result: NTR1 agonist, Arrestin-AP2 inh)
O=C(Oc1cccc(C(=S)N2CCCCC2)c1)c1ccccc1	Arrestin-AP2 inh 56 | Arr AP2 CP1 inactive | GST-FITC bead inactive
Cc1ccc(OCC(O)CN2CCN(c3ccccn3)CC2)c(C)c1 (stereo not drawn)	none
COc1cccc(NC(=O)CC(=O)c2ccccc2)c1	Arrestin-AP2 inh 63 | Arr AP2 CP1 inactive | GST-FITC bead inactive
O/N=C/c1cn(-c2ccccc2)nc1-c1ccccc1	none (no result: NTR1 agonist)
COc1ccccc1NCCC(=O)OCC(=O)NCc1ccco1	Arrestin-AP2 inh 75 | Arr AP2 CP1 inactive | GST-FITC bead inactive
O=C(c1ccc(S(=O)(=O)NCc2ccco2)cc1)N1CCN(Cc2ccccc2)CC1	Arrestin-AP2 inh 59.2 | Arr AP2 CP1 inactive | GST-FITC bead inactive
O=C(CNC(=O)c1ccccc1F)OCC(=O)N1CCCc2ccccc21	none
CNc1ccc(C(=O)OCC(=O)NCc2ccc3c(c2)OCO3)cc1[N+](=O)[O-]	Arrestin-AP2 inh 96 | Arr AP2 CP1 inactive | GST-FITC bead inactive
O=C(COC(=O)/C=C/c1cccc(F)c1)Nc1ccccc1	none
Cc1ccccc1CN1CCCCC(NC(=O)c2ccc(Br)cc2)C1=O (stereo not drawn)	none (no result: NTR1 agonist, Arrestin-AP2 inh)
CCOc1cc(C(=O)Nc2cc3c(cc2N2CCOCC2)n(C)c(=O)n3C)cc(OCC)c1OCC	none | Arr AP2 CP1 inactive | GST-FITC bead inactive
CCOC(=O)C1=C(COC(=O)COc2ccccc2OCC)NC(=O)NC1C (stereo not drawn)	none | Arr AP2 CP1 inactive | GST-FITC bead inactive
CCCCOC(=O)c1ccc(NC(=O)COC(=O)C2CSC3(C)CCC(=O)N23)cc1 (stereo not drawn)	none | Arr AP2 CP1 inactive | GST-FITC bead inactive
CCN(CC)C(=O)CSc1nnc2nnc3cc(C)ccc3n12	Arrestin-AP2 inh 57 | Arr AP2 CP1 inactive | GST-FITC bead inactive
COc1ccc(N2CCN(CCNS(=O)(=O)c3ccccc3[N+](=O)[O-])CC2)cc1	none (no result: NTR1 agonist, Arrestin-AP2 inh)
Cc1ccc(CNC(=O)CCCCCNc2nc(=S)[nH]c3ccccc23)cc1	none (no result: Arrestin-AP2 inh)
COc1ccccc1CN1CC(C(=O)NCc2ccc(C)c(F)c2)CCC1=O (stereo not drawn)	none | Arr AP2 CP1 inactive | GST-FITC bead inactive
Cc1cccc(CCNC(=O)CCS(=O)(=O)c2ccc(Br)cc2)c1	none
